# Measured values as given in ChEMBL document CHEMBL1944562, “Design, synthesis of some new (2-aminothiazol-4-yl)methylester derivatives as possible antimicrobial and antitubercular agents” (2012).
# What was measured:
# Format in all cases: functional
# Bacillus subtilis [1] = assay: Antibacterial activity against Bacillus subtilis at MIC after 3 to 4 days
# Outline: (§1)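 Agar well diffusion on seeded agar plates, 20 mL agar per dish, dried 1 h at 37 °C. Wells punched and loaded with test compound in DMSO at its MIC. DMSO-only control. Plates run in triplicate and kept 3-4 days at 37 °C. Inhibition zone diameter measured.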
# Klebsiella pneumoniae [2] = assay: Antibacterial activity against Klebsiella pneumoniae after 16 to 18 hrs by […]
# Candida albicans [3] = assay: Antifungal activity against Candida albicans at MIC after 3 to 4 days
# Outline: (§2)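 Fungal suspension made by transferring a loopful of culture to 3 mL saline and seeding agar plates, 20 mL agar per dish, dried 1 h at 37 °C. Punched wells loaded with test compound in DMSO at its MIC. DMSO-only control. Triplicate plates held 3-4 days at 37 °C. Inhibition zone diameter measured.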
# Aspergillus fumigatus [4] = assay: Antifungal activity against Aspergillus fumigatus NCIM N0.902 after 3 to 4 days by serial plate dilution method
# [5] = system: Trichophyton mentagrophytes; assay: Antifungal activity against Trichophyton mentagrophytes after 3 to 4 days by serial plate dilution method
# [6] = system: Mycolicibacterium fortuitum; assay: Antitubercular activity against Mycobacterium fortuitum ATCC 19542 after 7 days by resazurin assay; conditions: ATCC 19542, 168 h
# Outline: (§3)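 Middlebrook 7H9 broth with 10% OADC, culture adjusted to McFarland 2. 50 µL culture added to 150 µL fresh medium. Stocks at 2 mg/mL in DMF, tested first at 1, 10 and 100 µg/mL, then at 0.3125-5 µg/mL. DMF controls. After 7 days at 37 °C, 0.01% resazurin added. Blue-to-pink change read for MIC.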
# Pseudomonas aeruginosa [7] = assay: Antibacterial activity against Pseudomonas aeruginosa ATCC 27853 after 16 to 18 hrs by […]
# Aspergillus flavus [8] = assay: Antifungal activity against Aspergillus flavus NCIM N0.524 after 3 to 4 days by serial plate dilution method
# Talaromyces marneffei [9] = assay: Antifungal activity against Penicillium marneffei after 3 to 4 days by serial plate dilution method
# Candida albicans [10] = assay: Antifungal activity against Candida albicans after 3 to 4 days by serial plate dilution method
# Staphylococcus aureus [11] = assay: Antibacterial activity against Staphylococcus aureus ATCC 25923 at […] after 3 to 4 days; outline: as §1
# Escherichia coli [12] = assay: Antibacterial activity against Escherichia coli ATCC 25922 after 16 to 18 hrs by […]
# Klebsiella pneumoniae [13] = assay: Antibacterial activity against Klebsiella pneumoniae at MIC after 3 to 4 days; outline: as §1
# Aspergillus flavus [14] = assay: Antifungal activity against Aspergillus flavus NCIM N0.524 at MIC after 3 to 4 days; outline: as §2
# Bacillus subtilis [15] = assay: Antibacterial activity against Bacillus subtilis after 16 to 18 hrs by […]
# [16] = system: Mycobacterium tuberculosis; assay: Antitubercular activity against Mycobacterium tuberculosis H37Rv assessed as growth inhibition after 7 days by resazurin assay
# Outline: (§4)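 M. tuberculosis H37Rv ATCC 27294 grown in Middlebrook 7H9 broth with 10% OADC and adjusted to McFarland 2. Culture was diluted 1:4 into fresh medium. Compounds came from 2 mg/mL DMF stocks, screened first at 1, 10 and 100, then at 0.3125–5. DMF-only controls were included. After 7 days at 37 °C, 0.01% resazurin was added; a blue-to-pink change marked growth, and the MIC was read.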
# [17] = system: Mycolicibacterium smegmatis; assay: Antitubercular activity against Mycobacterium smegmatis ATCC 19420 after 7 days by resazurin assay; conditions: ATCC 19420, 168 h; outline: as §3
# [18] = system: Trichophyton mentagrophytes; assay: Antifungal activity against Trichophyton mentagrophytes at MIC after 3 to 4 days; outline: as §2
# Staphylococcus aureus [19] = assay: Antibacterial activity against Staphylococcus aureus ATCC 25923 after 16 to 18 hrs by serial plate dilution method
# Pseudomonas aeruginosa [20] = assay: Antibacterial activity against Pseudomonas aeruginosa ATCC 27853 at MIC after 3 to 4 days; outline: as §1
# Talaromyces marneffei [21] = assay: Antifungal activity against Penicillium marneffei at MIC after 3 to 4 days; outline: as §2
# Escherichia coli [22] = assay: Antibacterial activity against Escherichia coli ATCC 25922 at MIC after 3 to 4 days; outline: as §1
# Aspergillus fumigatus [23] = assay: Antifungal activity against Aspergillus fumigatus NCIM N0.902 at MIC after 3 to 4 days; outline: as §2
# [24] = system: Mycobacterium tuberculosis; assay: Antitubercular activity against Mycobacterium tuberculosis H37Rv after 7 days by resazurin assay; conditions: 168 h; outline: as §4
SMILES,diameter of the inhibition zone (DIZ) (Bacillus subtilis [1]) [mm],MIC (Klebsiella pneumoniae [2]) [µg/mL],diameter of the inhibition zone (DIZ) (Candida albicans [3]) [mm],MIC (Aspergillus fumigatus [4]) [µg/mL],MIC [5] [µg/mL],MIC [6] [µg/mL],MIC (Pseudomonas aeruginosa [7]) [µg/mL],MIC (Aspergillus flavus [8]) [µg/mL],MIC (Talaromyces marneffei [9]) [µg/mL],MIC (Candida albicans [10]) [µg/mL],diameter of the inhibition zone (DIZ) (Staphylococcus aureus [11]) [mm],MIC (Escherichia coli [12]) [µg/mL],diameter of the inhibition zone (DIZ) (Klebsiella pneumoniae [13]) [mm],diameter of the inhibition zone (DIZ) (Aspergillus flavus [14]) [mm],MIC (Bacillus subtilis [15]) [µg/mL],growth inhibition (GI) [16] [%],MIC [17] [µg/mL],diameter of the inhibition zone (DIZ) [18] [mm],MIC (Staphylococcus aureus [19]) [µg/mL],diameter of the inhibition zone (DIZ) (Pseudomonas aeruginosa [20]) [mm],also measured
Nc1nc(COC(=O)c2cccc([N+](=O)[O-])c2Cl)cs1,11,6.25,<10,25,25,10,25,25,12.5,25,11,12.5,16,<10,12.5,90,1,<10,12.5,<10,diameter of the inhibition zone (DIZ) (Talaromyces marneffei [21]): 11 mm; diameter of the inhibition zone (DIZ) (Escherichia coli [22]): 11 mm; diameter of the inhibition zone (DIZ) (Aspergillus fumigatus [23]): <10 mm; MIC [24]: 0.625 µg/mL
N#CCCc1cccc(C(=O)OCc2csc(N)n2)c1,16,12.5,11,25,25,10,6.25,6.25,6.25,12.5,16,6.25,11,16,6.25,95,1,<10,6.25,16,diameter of the inhibition zone (DIZ) (Talaromyces marneffei [21]): 16 mm; diameter of the inhibition zone (DIZ) (Escherichia coli [22]): 16 mm; diameter of the inhibition zone (DIZ) (Aspergillus fumigatus [23]): <10 mm; MIC [24]: 0.625 µg/mL
Nc1nc(COC(=O)c2ccco2)cs1,16,6.25,16,25,25,> 100,6.25,6.25,6.25,6.25,16,6.25,16,16,6.25,0,> 100,<10,6.25,16,diameter of the inhibition zone (DIZ) (Talaromyces marneffei [21]): 16 mm; diameter of the inhibition zone (DIZ) (Escherichia coli [22]): 16 mm; diameter of the inhibition zone (DIZ) (Aspergillus fumigatus [23]): <10 mm; MIC [24]: > 100 µg/mL
Nc1nc(COC(=O)c2ccccc2)cs1,16,6.25,<10,25,25,> 100,25,25,25,25,16,25,16,<10,6.25,0,> 100,<10,6.25,<10,diameter of the inhibition zone (DIZ) (Talaromyces marneffei [21]): <10 mm; diameter of the inhibition zone (DIZ) (Escherichia coli [22]): <10 mm; diameter of the inhibition zone (DIZ) (Aspergillus fumigatus [23]): <10 mm; MIC [24]: > 100 µg/mL
Nc1nc(COC(=O)c2ccc([N+](=O)[O-])cc2)cs1,10,6.25,16,6.25,6.25,10,12.5,6.25,6.25,6.25,<10,12.5,16,16,12.5,90,10,16,25,10,diameter of the inhibition zone (DIZ) (Talaromyces marneffei [21]): 16 mm; diameter of the inhibition zone (DIZ) (Escherichia coli [22]): 11 mm; diameter of the inhibition zone (DIZ) (Aspergillus fumigatus [23]): 16 mm; MIC [24]: 1 µg/mL
Nc1nc(COC(=O)Cc2ccccc2OC(F)(F)F)cs1,11,25,16,6.25,6.25,> 100,25,6.25,6.25,6.25,11,12.5,<10,16,12.5,<90,> 100,16,12.5,<10,diameter of the inhibition zone (DIZ) (Talaromyces marneffei [21]): 16 mm; diameter of the inhibition zone (DIZ) (Escherichia coli [22]): 11 mm; diameter of the inhibition zone (DIZ) (Aspergillus fumigatus [23]): 16 mm; MIC [24]: 5 µg/mL
Nc1nc(COC(=O)c2c(F)cc(F)cc2F)cs1,<10,25,16,6.25,6.25,> 100,6.25,6.25,6.25,6.25,<10,6.25,<10,16,25,<90,10,16,25,16,diameter of the inhibition zone (DIZ) (Talaromyces marneffei [21]): 16 mm; diameter of the inhibition zone (DIZ) (Escherichia coli [22]): 16 mm; diameter of the inhibition zone (DIZ) (Aspergillus fumigatus [23]): 16 mm; MIC [24]: 5 µg/mL
Nc1nc(COC(=O)c2c(Cl)cc(Cl)cc2Cl)cs1,16,12.5,16,6.25,6.25,> 100,25,6.25,6.25,6.25,16,25,11,16,6.25,<90,> 100,16,6.25,<10,diameter of the inhibition zone (DIZ) (Talaromyces marneffei [21]): 16 mm; diameter of the inhibition zone (DIZ) (Escherichia coli [22]): <10 mm; diameter of the inhibition zone (DIZ) (Aspergillus fumigatus [23]): 16 mm; MIC [24]: 10 µg/mL
